Test results published in ChEMBL document CHEMBL2177078, “New positron emission tomography (PET) radioligand for imaging σ-1 receptors in living subjects” (J Med Chem, 2012).
Activity calls are given as the source filed them. The rule behind the calls is not given here.

Experiments:
Brain [1] = assay: Drug uptake in Balb C mouse brain at 630-690 uCi, iv after 30 mins by HPLC analysis; assay type: ADME, organism-based; conditions: in vivo, 0.5 h
Procedure, shortened: (§1)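 Balb C mice (n=2 per time point) received 630-690 μCi tracer iv; brain and liver collected at 30 and 60 min. Tissue homogenized in 500 μL ice-cold acetonitrile, centrifuged 9,400 g for 4 min. Supernatants run on reversed-phase radio-HPLC; percent intact parent = parent peak area/total peak area × 100, decay corrected to dosing. Extraction efficiency checked by gamma counting.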

Cortex = assay: Biodistribution in mouse cortex at 200 uCi after 60 mins by autoradiography; assay type: ADME, organism-based; conditions: in vivo, 1 h
Procedure, shortened: (§2)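 Mice injected iv with 200-250 μCi tracer; brains taken 60 min later after saline perfusion, snap frozen and cut as 12 μm sagittal sections. Sections air-dried 10 min, exposed to 18F-sensitive phosphor screens 12 h at 4 °C, then imaged; anatomy confirmed by Nissl staining. Blocking arm given BD1047 (1 mg/kg) 10 min before tracer.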

Brain [2] = assay: Biodistribution in mouse brain at 95-125 uCi, iv by PET imaging; assay type: ADME, organism-based; conditions: in vivo
Procedure, shortened: (§3)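 Normal Balb C mice (20-30 g) under isoflurane (3% induction, 1-3% maintenance). […] Dynamic list-mode microPET acquisition started just before injection and ran 60 min; images reconstructed by 2D OSEM, whole-brain time-activity curves.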

CHO [3] = assay: Cellular uptake in CHO cells after 30 to 120 mins by gamma counting; assay type: ADME, cell-based, Cricetulus griseus; conditions: chinese hamster
Procedure, shortened: (§4)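 CHO cells grown in Ham's F-12, seeded 2 × 10^5 per well, transfected 24 h later with 0.8 μg empty pcDNA (control) or 0.8 μg S1R (OPRS1) DNA; medium refreshed at 12 h. At 24 h post-transfection, exposed to [18F] tracer (2 μCi/well) for 30 and 120 min, triplicate wells. Washed twice with cold PBS, lysed in 1 N NaOH, gamma counted; normalized to Bradford protein.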

Brain [4] = assay: Biodistribution in mouse brain assessed as reduction in compound uptake at 95-125 uCi, iv administered 10 mins post BD1047 treatment measured after 60 mins by PET imaging; assay type: ADME, organism-based; conditions: in vivo, 1 h; procedure, shortened: as §3
Liver [5] = assay: Drug uptake in Balb C mouse liver at 630-690 uCi, iv after 60 mins by HPLC analysis; assay type: ADME, organism-based; conditions: in vivo, 1 h; procedure, shortened: as §1
Brain [6] = assay: Biodistribution in mouse brain at 200 uCi administered 10 mins post BD1047 treatment measured after 60 mins by autoradiography; assay type: ADME, organism-based; conditions: in vivo, 1 h; procedure, shortened: as §2
Brain [7] = assay: Biodistribution in mouse brain assessed as reduction in compound uptake at 95-125 uCi, iv administered 10 mins post haloperidol treatment measured after 60 mins by PET imaging; assay type: ADME, organism-based; conditions: in vivo, 1 h; procedure, shortened: as §3
Mus musculus [8] = species on record: Mus musculus; assay: Biodistribution in mouse midbrain at 200 uCi after 60 mins by autoradiography; assay type: ADME, organism-based; conditions: in vivo, 1 h; procedure, shortened: as §2
Mus musculus [9] = species on record: Mus musculus; assay: Biodistribution in mouse corpus callosum at 200 uCi after 60 mins by autoradiography; assay type: ADME, organism-based; conditions: in vivo, 1 h; procedure, shortened: as §2
Liver [10] = assay: Drug uptake in Balb C mouse liver at 630-690 uCi, iv after 30 mins by HPLC analysis; assay type: ADME, organism-based; conditions: in vivo, 0.5 h; procedure, shortened: as §1
Hippocampus = assay: Biodistribution in mouse hippocampus at 200 uCi after 60 mins by autoradiography; assay type: ADME, organism-based; conditions: in vivo, 1 h; procedure, shortened: as §2
Brain [11] = assay: Drug uptake in Balb C mouse brain at 630-690 uCi, iv after 60 mins by HPLC analysis; assay type: ADME, organism-based; conditions: in vivo, 1 h; procedure, shortened: as §1
Brain [12] = assay: Biodistribution in mouse brain assessed as reduction in compound uptake at 95-125 uCi, iv administered 10 mins post FTC-146 treatment measured after 60 mins by PET imaging; assay type: ADME, organism-based; conditions: in vivo, 1 h
Procedure, shortened: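 Normal Balb C mice (20-30 g) under isoflurane (3% induction, 1-3% maintenance). […] Dynamic microPET list-mode acquisition for 60 min, OSEM reconstruction. Whole-brain uptake from time-activity curves, reduction read at 60 min.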

Mus musculus [13] = species on record: Mus musculus; assay: Biodistribution in mouse brain facial nucleus at 200 uCi after 60 mins by autoradiography; assay type: ADME, organism-based; conditions: in vivo, 1 h; procedure, shortened: as §2
Cerebellum = assay: Biodistribution in mouse cerebellum at 200 uCi after 60 mins by autoradiography; assay type: ADME, organism-based; conditions: in vivo, 1 h; procedure, shortened: as §2
[14] = Displacement of [3H]di-o-tolylguanidine from Sigma2 receptor in rat brain homogenate; assay type: tissue-based
Procedure, shortened: (§5)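 Competition binding of unlabeled ligand in rat brain or rat liver homogenates. S2R binding run in the presence of 300 nM 1 to mask S1R sites. Liver assays run on a 96-well platform.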

[15] = Displacement of [3H]di-o-tolylguanidine from Sigma2 receptor in rat liver homogenate; assay type: tissue-based; procedure, shortened: as §5
[16] = molecular target: T1, Sigma non-opioid intracellular receptor 1 (Rattus norvegicus, UniProt Q9R0C9); assay: Displacement of [3H](+)-pentazocine from Sigma1 receptor in rat brain homogenate; assay type: tissue-based
T1 sequence (Q9R0C9 whole entry): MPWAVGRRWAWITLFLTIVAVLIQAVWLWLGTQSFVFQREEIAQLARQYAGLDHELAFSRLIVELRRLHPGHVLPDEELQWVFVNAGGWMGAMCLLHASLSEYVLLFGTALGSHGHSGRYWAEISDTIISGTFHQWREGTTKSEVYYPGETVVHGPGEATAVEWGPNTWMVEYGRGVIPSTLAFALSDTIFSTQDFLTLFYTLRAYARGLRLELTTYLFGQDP

CHO [17] = assay: Cellular uptake in CHO cells after 30 to 120 mins by liquid scintillation counting; assay type: ADME, cell-based, Cricetulus griseus; conditions: chinese hamster
Procedure, shortened: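 Uptake in CHO cells in Ham's F-12, empty-pcDNA or S1R-transfected (0.8 μg DNA, 2 × 10^5 cells/well). [18F]13 at 2 μCi per well or [3H]1, 30 and 120 min, triplicate. Cells washed with cold PBS and lysed in 1 N NaOH. Counted by gamma counter (18F) or liquid scintillation (3H), normalized to Bradford protein.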

[18] = Binding affinity to sodium channel site 2 at 100 nM
[19] = Binding affinity to acetylcholine esterase at 100 nM
[20] = Binding affinity to peripheral muscarinic receptor at 100 nM
[21] = Binding affinity to alpha bungarotoxin insensitive neuronal nicotinic receptor at 100 nM
[22] = molecular target: Sigma non-opioid intracellular receptor 1 (Homo sapiens) (UniProt Q99720); assay: Binding affinity to Sigma1 receptor overexpressed in CHO cells after 120 mins by gamma counting relative to control; assay type: cell-based; conditions: tested as the 18F-labelled form
Chain of Sigma non-opioid intracellular receptor 1 (Homo sapiens) (Q99720 whole entry): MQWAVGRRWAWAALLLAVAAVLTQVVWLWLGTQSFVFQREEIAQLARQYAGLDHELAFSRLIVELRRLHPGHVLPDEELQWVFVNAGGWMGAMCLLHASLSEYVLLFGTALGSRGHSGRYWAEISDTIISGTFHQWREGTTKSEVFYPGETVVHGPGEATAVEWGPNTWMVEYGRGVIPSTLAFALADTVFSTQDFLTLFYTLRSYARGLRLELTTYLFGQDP
Procedure, shortened: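 CHO cells grown in Ham's F-12, 2 × 10^5 per well, transfected 24 h later with 0.8 μg empty pcDNA (control) or S1R (OPRS1) cDNA; medium refreshed at 12 h. At 24 h post-transfection, 2 μCi [18F] tracer per well; triplicates; 30 and 120 min uptake, two cold PBS washes, 1 N NaOH lysis, γ counting, normalized to Bradford protein.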

[23] = molecular target: Sodium-dependent noradrenaline transporter (Homo sapiens) (UniProt P23975); assay: Binding affinity to norepinephrine transporter at 100 nM
Chain of Sodium-dependent noradrenaline transporter (Homo sapiens) (P23975 whole entry): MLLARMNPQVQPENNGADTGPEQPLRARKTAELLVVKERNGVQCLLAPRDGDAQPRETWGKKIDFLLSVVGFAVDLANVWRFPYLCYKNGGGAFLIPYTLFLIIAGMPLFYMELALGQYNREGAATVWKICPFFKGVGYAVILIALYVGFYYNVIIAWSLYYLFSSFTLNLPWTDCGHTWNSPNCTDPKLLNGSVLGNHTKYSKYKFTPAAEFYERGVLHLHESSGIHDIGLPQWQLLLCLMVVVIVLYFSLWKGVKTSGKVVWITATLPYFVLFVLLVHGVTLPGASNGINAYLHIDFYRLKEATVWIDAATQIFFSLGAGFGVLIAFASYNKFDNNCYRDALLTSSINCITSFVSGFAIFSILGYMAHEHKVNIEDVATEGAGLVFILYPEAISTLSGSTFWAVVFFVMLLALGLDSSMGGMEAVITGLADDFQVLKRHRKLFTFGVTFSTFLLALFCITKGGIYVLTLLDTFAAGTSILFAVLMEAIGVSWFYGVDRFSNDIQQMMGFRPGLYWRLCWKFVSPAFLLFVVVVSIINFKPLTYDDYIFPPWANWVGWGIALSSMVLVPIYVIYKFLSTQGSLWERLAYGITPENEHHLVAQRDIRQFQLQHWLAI

[24] = molecular target: T1, Sigma non-opioid intracellular receptor 1; assay: Displacement of [3H](+)-pentazocine from Sigma1 receptor in rat liver homogenate; assay type: tissue-based
[25] = molecular target: Sigma non-opioid intracellular receptor 1 (Homo sapiens) (UniProt Q99720); assay: Binding affinity to Sigma1 receptor overexpressed in CHO cells after 30 to 120 mins by gamma counting; assay type: cell-based; conditions: tested as the 18F-labelled form; procedure, shortened: as §4
[26] = Binding affinity to alpha-2 adrenergic receptor at 100 nM
[27] = molecular target: T2, Muscarinic acetylcholine receptor M2 (Homo sapiens) (UniProt P08172); assay: Binding affinity to muscarinic M2 receptor at 100 nM
T2 sequence (whole entry): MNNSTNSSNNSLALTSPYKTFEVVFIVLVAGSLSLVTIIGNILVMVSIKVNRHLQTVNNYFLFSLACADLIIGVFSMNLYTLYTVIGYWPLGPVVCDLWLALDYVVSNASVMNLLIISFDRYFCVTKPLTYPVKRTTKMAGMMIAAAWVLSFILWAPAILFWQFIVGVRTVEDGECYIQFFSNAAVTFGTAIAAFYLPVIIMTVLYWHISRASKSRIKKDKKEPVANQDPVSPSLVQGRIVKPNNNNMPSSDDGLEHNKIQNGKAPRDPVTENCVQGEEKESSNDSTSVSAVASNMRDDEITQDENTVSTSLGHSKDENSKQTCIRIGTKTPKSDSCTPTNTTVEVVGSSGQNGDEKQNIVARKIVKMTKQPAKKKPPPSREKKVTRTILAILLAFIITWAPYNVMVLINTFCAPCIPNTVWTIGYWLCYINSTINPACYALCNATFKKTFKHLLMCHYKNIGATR

[28] = Binding affinity to calcium channel L type at 100 nM
[29] = molecular target: Histamine H2 receptor (Homo sapiens) (UniProt P25021); assay: Binding affinity to histamine H2 receptor at 100 nM
Chain of Histamine H2 receptor (Homo sapiens) (P25021 whole entry): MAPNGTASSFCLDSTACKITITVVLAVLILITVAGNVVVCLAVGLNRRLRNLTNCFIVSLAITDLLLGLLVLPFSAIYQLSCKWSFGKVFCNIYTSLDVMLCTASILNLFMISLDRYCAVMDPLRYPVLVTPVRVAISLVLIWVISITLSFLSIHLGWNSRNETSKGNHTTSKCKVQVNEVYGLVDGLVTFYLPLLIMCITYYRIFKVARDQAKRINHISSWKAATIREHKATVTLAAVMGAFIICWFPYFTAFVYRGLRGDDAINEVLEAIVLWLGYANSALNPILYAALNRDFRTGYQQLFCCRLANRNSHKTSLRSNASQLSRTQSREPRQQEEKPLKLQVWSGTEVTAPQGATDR

## O=c1sc2cc(CCC[18F])ccc2n1CCN1CCCCCC1
Brain [1]
  Drug uptake: 100%
Cortex
  Drug uptake: Active
Brain [2]
  Drug uptake: Active
CHO [3]
  Drug uptake: Active
Brain [4]
  Drug uptake: 81%
Liver [5]
  Drug uptake: 27%
Brain [6]
  Drug uptake: Not Active
Brain [7]
  Drug uptake: 80%
Mus musculus [8]
  Drug uptake: Active
Mus musculus [9]
  Drug uptake: Not Active
Liver [10]
  Drug uptake: 34%
Hippocampus
  Drug uptake: Active
Brain [11]
  Drug uptake: 100%
Brain [12]
  Drug uptake: 82%
Mus musculus [13]
  Drug uptake: Active
Cerebellum
  Drug uptake: Active

## CCCc1ccc2c(c1)sc(=O)n2CCN1CCCCCC1
[14]
  Ki: 627 nM
[15]
  Ki: 247 nM
[16]
  Ki: 1.7 nM

## [3H]c1cc2c(c([3H])c1O)[C@@]1(C)CCN(CC=C(C)C)[C@@H](C2)[C@H]1C
CHO [17]
  Drug uptake: Active

## O=c1sc2cc(CCCF)ccc2n1CCN1CCCCCC1
[18]
  Activity: < 50%
[19]
  Activity: < 50%
[20]
  Activity: < 50%
[21]
  Activity: < 50%
[22]
  fold change (FC): 4
[23]
  Activity: < 50%
[24]
  Ki: 0.96 nM
[25]
  Activity: Active
[26]
  Activity: < 50%
[27]
  Activity: < 50%
[15]
  Ki: 467 nM
[28]
  Activity: < 50%
[29]
  Activity: < 50%
